Source: article PMC2650427 (Bioconjugate chemistry, 2008)
Where two headings read alike, the source gives them in different places. Marks after values point to notes of the source that are not given here.

Columns and labels:
[1] = cited from earlier work
[2] = calculated at 25 °C; cited from earlier work
Relaxivity = type: physicochemical; conditions: 100 mM phosphate buffer, pH 7.4, ambient temperature (~25 °C); saturation recovery; assessed in duplicate
[3] = Determination of τm by 17O transverse relaxation rate measurements; type: physicochemical; conditions: variable temperature 17O NMR at 54 MHz, 15–20 mM, pH 7.40; calculated at 25 °C
NIH/3T3 cells = test: MR imaging and T1 analysis of labelled cells; type: cell-based; conditions: 1.0 mM, 4 h, washes at 1 hour intervals, T1-weighted, 14.1 T
[4] = In vitro cleavage by disulfide exchange with GSH; type: physicochemical; conditions: 1.0 mM in DPBS, 37 °C, 4 h; GSH at 4 times the contrast agent; HPLC-MS ion count
Outline: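 Disulfide-linked Gd(III)-DTPA–octaarginine test compound was incubated with increasing GSH (0.25 to 4 equivalents) in 1.0 mM DPBS. Start times were staggered so each sample had 4 h at 37 °C before LC-MS. Separation used a C18 column (4.6 × 250 mm, 5 µm) at 1.0 mL/min with a water/MeCN gradient of 0–60% MeCN over 40 min. Total ion counts of the GSH-exchange product and of the starting material were compared.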

Compound	q (number of bound water molecules) [1]	τm (mean residence lifetime of coordinated water) [2]	Relaxivity, 600 MHz (14.1 T) (Relaxivity) [mM⁻¹ s⁻¹]	τm (mean residence lifetime of coordinated water) [3] [ns]	MR image intensity after leaching (NIH/3T3 cells)	Completeness of disulfide cleavage at 4:1 GSH [4]
O=C([O-])CN1CCN(CC(=O)[O-])CCN(CC(=O)O)CCN(CC(=O)[O-])CC1.[Gd+3] [Gd(III)-DOTA]	1.2 ^d	243 ^e ns	2.12	–	–	–
O=C([O-])CN(CCN(CC(=O)[O-])CC(=O)O)CCN(CC(=O)[O-])CC(=O)O.[Gd+3] [Gd(III)-DTPA]	1.2 ^d	303 ^e ns	2.09	–	–	–
Gd(III)-DOTA-SS-Arg8 [compound 3]	–	–	3.52	840	little loss of signal intensity	–
Gd(III)-DTPA-SS-Arg8 [compound 4]	–	–	3.46	1327	little loss of signal intensity	complete cleavage is not obtainable
